pIC50: −log10 of the molar value. Activity calls are given as the source filed them. The calls are words filed in the database; no cut-off is given here.
Key:
[1] = Growth inhibition of human SGC7901 cells after 72 hrs by MTT assay; assay type: functional, cell-based; conditions: SGC-7901, 72 h
Summary of the method: (§1)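 Cells grown in RPMI-1640 with 10% FBS, penicillin/streptomycin, 37 °C, 5% CO2; seeded 1-3 × 10^4/well, treated 24 h later in triplicate wells for 72 h. MTT (5 mg/mL) added in fresh medium for 4 h, formazan dissolved in DMSO, OD490 read; IC50 = concentration reducing absorbance by 50% versus vehicle-treated wells; triplicate experiments.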

A549 = test: Growth inhibition of human A549 cells after 72 hrs by MTT assay; assay type: functional, cell-based; conditions: A549, 72 h; summary of the method: as §1
[2] = Growth inhibition of human HT1080 cells after 72 hrs by MTT assay; assay type: functional, cell-based; conditions: HT-1080, 72 h; summary of the method: as §1
Tubulin (Bos taurus) = Tubulin (Bos taurus) (UniProt Q6B856+Q862L2+Q862F3); test: (§2) Inhibition of bovine brain tubulin polymerization incubated for 90 mins by fluorescence-based assay
Summary of the method: (§3)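 Fluorescence kit assay with purified bovine tubulin resuspended in ice-cold G-PEM (80 mM PIPES, 2 mM MgCl2, 0.5 mM EGTA, 1 mM GTP, 20% glycerol) and added to drug or DMSO vehicle. Reaction started by warming from 4 °C to 37 °C.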

Tubulin = Tubulin (Bos taurus, UniProt Q6B856+Q862L2+Q862F3); test: as §2; summary of the method: as §3
Tubulin (Homo sapiens) [3] = target: T1, Tubulin (Homo sapiens) (UniProt P68371+Q9H4B7+P0DPH7+P68366+Q13509+Q71U36+P04350+Q3ZCM7+P07437+P68363+Q9BQE3+Q6PEY2+Q13885+Q9BVA1+Q9BUF5); test: Induction of distortions in tubulin assembly in human SGC7901 cells assessed as abnormal mitotic spindle formation at 2 fold IC50 level incubated for 48 hrs by immunofluorescence staining based fluorescence microscopy; assay type: cell-based; conditions: SGC-7901
Summary of the method: (§4)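 Fixed in 4% formaldehyde/PBS 30 min at -20 °C, permeabilised with 0.1% Triton X-100, blocked in 5% BSA. Stained with α-tubulin primary (1:100, overnight 4 °C) and FITC anti-mouse secondary (1:1000, 3 h 37 °C), DAPI nuclei; fluorescence microscopy.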

Tubulin (Homo sapiens) [4] = target: T1, Tubulin (Homo sapiens); test: Induction of distortions in tubulin assembly in human HT1080 cells assessed as abnormal mitotic spindle formation at 2 fold IC50 level incubated for 48 hrs by immunofluorescence staining based fluorescence microscopy; assay type: cell-based; conditions: HT-1080; summary of the method: as §4

SMILES | pIC50 [1] | pIC50 (A549) | pIC50 [2] | inhibition (Tubulin (Bos taurus)) | IC50 (Tubulin) [µM] | Activity (Tubulin (Homo sapiens) [3]) | Activity (Tubulin (Homo sapiens) [4])
COC(=O)Nc1nc2cc(S(=O)(=O)c3c[nH]c4ccc(C#N)cc34)ccc2[nH]1 | < 5.00 | < 5.00 | < 5.00 | – | – | – | –
COC(=O)Nc1nc2cc([Se]c3c(C)[nH]c4ccccc34)ccc2[nH]1 | 6.64 | 5.42 | 6.57 | – | – | – | –
COC(=O)Nc1nc2cc(S(=O)(=O)c3c(C)[nH]c4ccc(Cl)cc34)ccc2[nH]1 | < 5.00 | < 5.00 | < 5.00 | – | – | – | –
COC(=O)Nc1nc2cc(Sc3c[nH]c4ccc(Br)cc34)ccc2[nH]1 | 5.67 | 5.92 | 5.88 | Dose-dependent effect | 8.2 | – | –
COC(=O)Nc1nc2cc(Sc3c[nH]c4ccc(C#N)cc34)ccc2[nH]1 | 6.92 | 5.29 | 6.21 | – | – | – | –
COC(=O)Nc1nc2cc(Sc3c[nH]c4ccccc34)ccc2[nH]1 | 5.58 | 6.41 | 6.06 | – | – | – | –
COC(=O)Nc1nc2cc([Se]c3c(C)[nH]c4ccc(Cl)cc34)ccc2[nH]1 | < 5.00 | 5.53 | < 5.00 | – | – | – | –
COC(=O)Nc1nc2cc([S+]([O-])c3c[nH]c4ccc(Br)cc34)ccc2[nH]1 (stereo not drawn) | 5.28 | < 5.00 | < 5.00 | – | – | – | –
COC(=O)Nc1nc2cc(S(=O)(=O)c3c[nH]c4ccccc34)ccc2[nH]1 | 5.90 | 5.38 | 5.70 | – | – | – | –
COC(=O)Nc1nc2cc(Sc3c(C)[nH]c4ccc(Cl)cc34)ccc2[nH]1 | 5.47 | 5.13 | 5.38 | – | – | – | –
COC(=O)Nc1nc2cc([S+]([O-])c3c(C)[nH]c4ccc(F)cc34)ccc2[nH]1 (stereo not drawn) | 5.45 | 5.49 | < 5.00 | – | – | – | –
COC(=O)Nc1nc2cc([S+]([O-])c3c[nH]c4ccc(C#N)cc34)ccc2[nH]1 (stereo not drawn) | < 5.00 | < 5.00 | 5.03 | – | – | – | –
COC(=O)Nc1nc2cc(Sc3c(C)[nH]c4ccc(F)cc34)ccc2[nH]1 | 5.92 | 5.60 | 5.49 | – | – | – | –
COC(=O)Nc1nc2cc([S+]([O-])c3c[nH]c4ccccc34)ccc2[nH]1 (stereo not drawn) | 5.40 | 5.21 | 5.28 | – | – | – | –
COC(=O)Nc1nc2cc(S(=O)(=O)c3c[nH]c4ccc(Br)cc34)ccc2[nH]1 | 5.13 | 5.13 | 5.50 | – | – | – | –
COC(=O)Nc1nc2cc(S(=O)(=O)c3c(C)[nH]c4ccccc34)ccc2[nH]1 | < 5.00 | < 5.00 | < 5.00 | – | – | – | –
COC(=O)Nc1nc2cc([S+]([O-])c3c(C)[nH]c4ccc(Cl)cc34)ccc2[nH]1 (stereo not drawn) | < 5.00 | < 5.00 | < 5.00 | – | – | – | –
COC(=O)Nc1nc2cc([Se]c3c(C)[nH]c4ccc(F)cc34)ccc2[nH]1 | 5.95 | 5.94 | 5.77 | – | – | – | –
COC(=O)Nc1nc2cc([S+]([O-])c3c(C)[nH]c4ccccc34)ccc2[nH]1 (stereo not drawn) | 5.00 | 5.10 | 5.01 | – | – | – | –
COC(=O)Nc1nc2cc([Se]c3c[nH]c4ccc(Br)cc34)ccc2[nH]1 | 5.67 | 5.66 | 5.56 | – | – | – | –
COC(=O)Nc1nc2cc(Sc3c(C)[nH]c4ccccc34)ccc2[nH]1 | 6.29 | 6.08 | 6.01 | – | – | – | –
COC(=O)Nc1nc2cc(C(=O)c3cccs3)ccc2[nH]1 [NOCODAZOLE] | 7.10 | 6.92 | 6.85 | – | – | Active | Active
COC(=O)Nc1nc2cc(S(=O)(=O)c3c(C)[nH]c4ccc(F)cc34)ccc2[nH]1 | 5.38 | 5.04 | < 5.00 | – | – | – | –
COC(=O)Nc1nc2cc([Se]c3c[nH]c4ccccc34)ccc2[nH]1 | 7.01 | 6.82 | 6.89 | Dose-dependent effect | 3.6 | Active | Active
COC(=O)Nc1nc2cc([Se]c3c[nH]c4ccc(C#N)cc34)ccc2[nH]1 | 5.95 | 5.29 | 6.02 | – | – | – | –

— ChEMBL document CHEMBL3351665, “Synthesis and evaluation of benzimidazole carbamates bearing indole moieties for antiproliferative and antitubulin activities” (Eur J Med Chem, 2014)
